Assays:
[1] = biological target: T1, Prostaglandin E2 receptor EP4 subtype (Homo sapiens, UniProt P35408); assay: Antagonist activity at human EP4 receptor expressed in HEK293 cells assessed as inhibition of PGE2-induced cAMP level by HTS assay; format: functional, cell-based; conditions: for Kb: read-out: pA2 (converted)
[2] = biological target: T1, Prostaglandin E2 receptor EP4 subtype; assay: Displacement of [3H]PGE from human EP4 receptor expressed in HEK293 cell membranes
Procedure, shortened: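 Membrane binding assay using [3H]PGE2 with membranes from HEK-293 cells expressing human EP4. The value is expressed as Ki.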

[3] = Apparent permeability from apical to basolateral side in human Caco2 cells; format: ADME, cell-based; conditions: Caco-2
Procedure, shortened: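 Caco-2 monolayer permeability (Papp, apical to basolateral) was measured under constant pH, with the apical side at pH 6.5 and the basolateral side at pH 7.4.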

[4] = Half life in human liver microsomes; format: ADME, microsome
[5] = biological target: T2, Prostaglandin E2 receptor EP1 subtype (Homo sapiens, UniProt P34995); assay: Antagonist activity at human EP1 receptor
T2 sequence (P34995 whole entry): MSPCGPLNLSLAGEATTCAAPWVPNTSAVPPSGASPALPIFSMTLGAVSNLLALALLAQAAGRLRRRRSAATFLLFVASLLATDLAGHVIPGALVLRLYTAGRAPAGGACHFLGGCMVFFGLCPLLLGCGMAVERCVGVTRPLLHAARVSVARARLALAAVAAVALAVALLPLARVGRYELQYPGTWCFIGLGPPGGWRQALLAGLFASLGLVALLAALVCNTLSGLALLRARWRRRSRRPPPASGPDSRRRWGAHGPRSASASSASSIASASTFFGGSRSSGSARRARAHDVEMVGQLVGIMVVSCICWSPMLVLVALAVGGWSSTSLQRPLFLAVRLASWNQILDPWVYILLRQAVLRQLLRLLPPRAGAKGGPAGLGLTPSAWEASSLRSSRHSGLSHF

[6] = biological target: Prostaglandin E2 receptor EP2 subtype (Homo sapiens, UniProt P43116); assay: Antagonist activity at human EP2 receptor
[7] = biological target: T3, Prostaglandin E2 receptor EP3 subtype (Homo sapiens, UniProt P43115); assay: Antagonist activity at human EP3 receptor
T3 sequence (P43115 whole entry): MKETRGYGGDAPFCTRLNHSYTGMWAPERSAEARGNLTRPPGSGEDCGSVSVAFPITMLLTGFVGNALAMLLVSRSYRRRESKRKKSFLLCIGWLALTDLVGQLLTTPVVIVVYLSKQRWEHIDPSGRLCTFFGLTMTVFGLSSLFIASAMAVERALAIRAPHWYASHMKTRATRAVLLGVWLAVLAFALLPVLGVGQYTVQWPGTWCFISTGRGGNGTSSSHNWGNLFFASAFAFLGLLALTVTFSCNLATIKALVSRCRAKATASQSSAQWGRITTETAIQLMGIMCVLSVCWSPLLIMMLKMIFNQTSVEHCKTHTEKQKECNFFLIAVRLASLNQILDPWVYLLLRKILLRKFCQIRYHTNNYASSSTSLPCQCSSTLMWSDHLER

[8] = Genotoxicity in CHL cells after 72 hrs using acridine orange stain by fluorescence microscopic based micronucleus test; format: toxicity, cell-based, Cricetulus griseus; conditions: chinese hamster
[9] = Efflux ratio of apparent permeability in human Caco2 cells; format: ADME, cell-based; conditions: Caco-2
Procedure, shortened: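 Caco-2 human colon carcinoma monolayers. Permeability measured in both directions (apical to basolateral and basolateral to apical) under constant pH: apical pH 6.5, basolateral pH 7.4. Efflux ratio taken as Papp B→A divided by Papp A→B.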

[10] = Apparent permeability from basolateral to apical side in human Caco2 cells; format: ADME, cell-based; conditions: Caco-2
Procedure, shortened: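 Caco-2 permeability was measured basolateral to apical under the same pH conditions as the apical-to-basolateral direction (apical 6.5, basolateral 7.4). Efflux ratio was derived from the two directions.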

Rattus norvegicus [11] = assay: Analgesic activity in po dosed rat assessed as inhibition of carrageenan-induced mechanical hyperalgesia measured at 1 hr post dose; format: functional; conditions: read-out: MED
Procedure, shortened: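 Rats dosed orally. Mechanical hyperalgesia was induced with carrageenan and assessed 1 h post dose. The value is the minimum effective dose (MED, mg/kg PO).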

[12] = Solubility of the compound in pH 6.5 PBS; format: physicochemical
Thromboxane A2 receptor = biological target: T4, Thromboxane A2 receptor (Homo sapiens, UniProt P21731); assay: Antagonist activity at human platelet TP receptor
T4 sequence (P21731 whole entry): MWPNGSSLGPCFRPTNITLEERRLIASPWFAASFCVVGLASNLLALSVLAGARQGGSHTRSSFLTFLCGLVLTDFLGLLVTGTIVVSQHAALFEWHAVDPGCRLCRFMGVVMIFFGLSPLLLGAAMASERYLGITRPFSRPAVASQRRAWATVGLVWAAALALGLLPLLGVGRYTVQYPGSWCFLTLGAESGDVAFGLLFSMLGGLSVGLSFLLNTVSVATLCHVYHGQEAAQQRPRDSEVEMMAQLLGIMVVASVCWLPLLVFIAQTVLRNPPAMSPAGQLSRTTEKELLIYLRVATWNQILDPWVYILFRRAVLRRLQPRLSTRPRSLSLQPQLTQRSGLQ

Rattus norvegicus [13] = assay: Analgesic activity in po dosed rat model of chronic inflammatory pain assessed as inhibition of CFA-induced weight bearing deficit; format: functional; conditions: read-out: MED
Procedure, shortened: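 Chronic inflammatory pain was modelled in rats with CFA and read out as weight bearing deficit after oral dosing. The value is the minimum effective dose (MED, mg/kg PO).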

[14] = biological target: Prostaglandin E2 receptor EP4 subtype (Mus musculus, UniProt P32240); assay: Antagonist activity at mouse recombinant EP4 receptor assessed as inhibition of PGE2-induced cAMP level by cell based assay; format: functional; conditions: read-out: pA2 (converted)
Procedure, shortened: (§1)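 Functional antagonism was measured as inhibition of PGE2-induced cAMP in cells transfected with rodent EP4 (mouse or rat). The value is expressed as pA2.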

[15] = biological target: T5, Prostaglandin E2 receptor EP4 subtype (Rattus norvegicus, UniProt P43114); assay: Antagonist activity at rat recombinant EP4 receptor
[16] = biological target: T5, Prostaglandin E2 receptor EP4 subtype; assay: Antagonist activity at rat recombinant EP4 receptor assessed as inhibition of PGE2-induced cAMP level by cell based assay; format: functional; conditions: read-out: pA2 (converted); procedure, shortened: as §1
[17] = biological target: Prostaglandin E receptor 4 (Canis lupus familiaris, UniProt Q9TU16); assay: Antagonist activity at dog recombinant EP4 receptor
[18] = biological target: Prostaglandin F2-alpha receptor (Homo sapiens, UniProt P43088); assay: Antagonist activity at human FP receptor
Prostacyclin receptor = Prostacyclin receptor (Homo sapiens, UniProt P43119); assay: Antagonist activity at human IP receptor
[19] = Antagonist activity at human DP receptor

Chain of Prostaglandin E2 receptor EP2 subtype (P43116 whole entry): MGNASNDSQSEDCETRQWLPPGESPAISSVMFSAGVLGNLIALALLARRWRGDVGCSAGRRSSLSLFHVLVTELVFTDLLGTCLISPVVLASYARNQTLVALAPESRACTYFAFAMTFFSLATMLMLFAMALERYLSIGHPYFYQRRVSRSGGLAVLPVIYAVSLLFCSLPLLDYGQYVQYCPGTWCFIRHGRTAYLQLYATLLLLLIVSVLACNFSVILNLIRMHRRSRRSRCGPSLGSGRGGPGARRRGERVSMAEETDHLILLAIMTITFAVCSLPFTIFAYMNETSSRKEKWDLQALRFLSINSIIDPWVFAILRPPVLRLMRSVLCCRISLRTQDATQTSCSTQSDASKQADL
T1 sequence (P35408 whole entry): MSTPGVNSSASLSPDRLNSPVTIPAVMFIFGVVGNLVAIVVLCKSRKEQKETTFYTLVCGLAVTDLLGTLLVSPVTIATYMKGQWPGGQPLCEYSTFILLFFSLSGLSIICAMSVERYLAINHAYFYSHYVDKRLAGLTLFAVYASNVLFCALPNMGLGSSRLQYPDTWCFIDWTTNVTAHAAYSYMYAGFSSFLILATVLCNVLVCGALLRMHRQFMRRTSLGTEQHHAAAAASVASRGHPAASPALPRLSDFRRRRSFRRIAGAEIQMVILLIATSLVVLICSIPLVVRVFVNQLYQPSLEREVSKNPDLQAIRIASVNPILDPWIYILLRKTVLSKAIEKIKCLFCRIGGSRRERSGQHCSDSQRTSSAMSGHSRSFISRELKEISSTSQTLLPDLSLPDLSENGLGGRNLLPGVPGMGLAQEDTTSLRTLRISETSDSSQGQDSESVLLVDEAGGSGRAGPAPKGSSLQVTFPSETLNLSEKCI
T5 sequence (P43114 whole entry): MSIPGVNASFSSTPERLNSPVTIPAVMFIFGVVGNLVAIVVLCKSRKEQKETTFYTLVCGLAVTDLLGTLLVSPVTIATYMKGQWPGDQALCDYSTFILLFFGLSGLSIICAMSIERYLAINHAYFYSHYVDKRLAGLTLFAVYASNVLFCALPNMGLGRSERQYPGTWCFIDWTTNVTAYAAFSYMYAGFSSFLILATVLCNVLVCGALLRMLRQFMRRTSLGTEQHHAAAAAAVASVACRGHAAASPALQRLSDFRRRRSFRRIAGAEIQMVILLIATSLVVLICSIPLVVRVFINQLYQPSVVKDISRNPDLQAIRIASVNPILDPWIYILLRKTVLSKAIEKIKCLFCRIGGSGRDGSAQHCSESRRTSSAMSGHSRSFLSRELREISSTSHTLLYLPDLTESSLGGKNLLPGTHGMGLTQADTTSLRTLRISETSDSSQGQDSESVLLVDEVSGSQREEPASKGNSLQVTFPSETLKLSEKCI
Chain of Prostaglandin F2-alpha receptor (P43088 whole entry): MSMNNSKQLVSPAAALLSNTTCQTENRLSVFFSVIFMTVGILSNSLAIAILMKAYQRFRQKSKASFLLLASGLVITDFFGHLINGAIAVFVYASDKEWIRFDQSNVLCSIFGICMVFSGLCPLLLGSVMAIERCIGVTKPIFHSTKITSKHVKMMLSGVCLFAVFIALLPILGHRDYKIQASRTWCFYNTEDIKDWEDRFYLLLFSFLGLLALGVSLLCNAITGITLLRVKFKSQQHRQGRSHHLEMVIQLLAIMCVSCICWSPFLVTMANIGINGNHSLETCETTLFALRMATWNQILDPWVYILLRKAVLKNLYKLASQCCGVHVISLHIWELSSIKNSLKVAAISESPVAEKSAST
Chain of Prostaglandin E2 receptor EP4 subtype (Mus musculus, UniProt P32240) (P32240 whole entry): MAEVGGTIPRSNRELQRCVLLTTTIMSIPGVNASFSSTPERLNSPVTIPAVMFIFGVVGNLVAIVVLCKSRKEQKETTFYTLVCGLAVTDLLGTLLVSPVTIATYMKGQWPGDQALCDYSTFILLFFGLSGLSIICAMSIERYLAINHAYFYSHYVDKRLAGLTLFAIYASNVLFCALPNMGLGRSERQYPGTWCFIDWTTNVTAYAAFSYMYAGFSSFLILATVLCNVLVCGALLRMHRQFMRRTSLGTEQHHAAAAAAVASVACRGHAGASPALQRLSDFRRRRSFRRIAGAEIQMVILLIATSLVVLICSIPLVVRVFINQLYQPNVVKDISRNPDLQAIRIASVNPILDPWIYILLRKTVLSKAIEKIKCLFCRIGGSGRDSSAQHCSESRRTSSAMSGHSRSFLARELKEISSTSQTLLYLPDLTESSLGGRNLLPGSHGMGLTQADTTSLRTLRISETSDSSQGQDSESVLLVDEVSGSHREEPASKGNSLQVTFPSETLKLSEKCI
Chain of Prostaglandin E receptor 4 (Q9TU16 whole entry): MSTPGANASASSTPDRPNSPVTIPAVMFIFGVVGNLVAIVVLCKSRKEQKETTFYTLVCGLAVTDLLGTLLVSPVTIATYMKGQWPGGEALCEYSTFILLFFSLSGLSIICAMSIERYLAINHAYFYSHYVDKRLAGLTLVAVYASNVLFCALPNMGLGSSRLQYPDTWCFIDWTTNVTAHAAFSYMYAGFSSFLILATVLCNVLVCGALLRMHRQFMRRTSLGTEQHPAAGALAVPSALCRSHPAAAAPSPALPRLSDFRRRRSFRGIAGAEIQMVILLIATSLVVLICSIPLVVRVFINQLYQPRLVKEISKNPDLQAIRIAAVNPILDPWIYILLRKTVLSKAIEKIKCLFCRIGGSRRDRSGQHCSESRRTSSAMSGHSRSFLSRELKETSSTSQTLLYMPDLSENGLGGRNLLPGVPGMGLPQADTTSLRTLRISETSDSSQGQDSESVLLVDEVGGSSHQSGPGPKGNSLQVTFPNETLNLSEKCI
Chain of Prostacyclin receptor (P43119 whole entry): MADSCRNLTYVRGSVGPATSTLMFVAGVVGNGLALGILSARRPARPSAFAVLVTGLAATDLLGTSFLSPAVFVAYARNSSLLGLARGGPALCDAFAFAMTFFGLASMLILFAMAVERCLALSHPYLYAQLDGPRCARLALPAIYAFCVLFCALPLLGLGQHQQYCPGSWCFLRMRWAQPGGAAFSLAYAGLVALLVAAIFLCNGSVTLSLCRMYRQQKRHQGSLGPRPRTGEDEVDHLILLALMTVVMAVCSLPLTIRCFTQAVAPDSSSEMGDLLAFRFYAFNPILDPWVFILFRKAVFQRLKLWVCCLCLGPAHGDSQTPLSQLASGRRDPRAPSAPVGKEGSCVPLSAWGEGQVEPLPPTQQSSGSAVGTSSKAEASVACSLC

C[C@H](NC(=O)c1cc(Cl)cnc1Oc1cc(F)ccc1F)c1ccc(C(=O)O)cc1
IC50 [1]: < 0.05 µM

CCC(NC(=O)c1cc(F)cnc1Oc1ccc(F)cc1)c1ccc(C(=O)O)cc1 (racemic)
IC50 [2]: 0.181 µM | Papp A→B [3]: 20.1 ×10⁻⁶ cm/s

C[C@H](NC(=O)c1cc(Cl)cnc1Oc1cccc(Cl)c1)c1ccc(C(=O)O)cc1
IC50 [2]: 0.00502 µM | half-life [4]: > 2 h | IC50 [1]: 0.0218 µM

C[C@H](NC(=O)c1cc(Cl)cnc1Oc1cc(F)cc(F)c1)c1ccc(C(=O)O)cc1
IC50 [1]: < 0.05 µM

Cc1ccc(C(=O)NCc2ccc(C(=O)O)cc2)c(Oc2ccc(F)cc2)n1
IC50 [1]: > 5 µM

C[C@H](NC(=O)c1cc(Cl)cnc1Oc1cccc(F)c1F)c1ccc(C(=O)O)cc1
IC50 [1]: < 0.05 µM

C[C@H](NC(=O)c1cc(Cl)ccc1Oc1cccc(Cl)c1)c1ccc(C(=O)O)cc1
IC50 [1]: 0.0411 µM

C[C@H](NC(=O)c1cc(Cl)cnc1Oc1cncc(F)c1)c1ccc(C(=O)O)cc1
IC50 [1]: 0.175 µM

CC(C)(NC(=O)c1cc(F)cnc1Oc1ccc(F)cc1)c1ccc(C(=O)O)cc1
IC50 [2]: 0.545 µM | Papp A→B [3]: 36.3 ×10⁻⁶ cm/s

O=C(O)c1ccc(CNC(=O)c2cc(F)ccc2Oc2ccc(F)cc2)cc1
IC50 [5]: > 20 µM | IC50 [2]: 0.124 µM | IC50 [6]: 0.236 µM | Papp A→B [3]: 36.3 ×10⁻⁶ cm/s | IC50 [7]: > 20 µM | IC50 [1]: 0.317 µM

C[C@H](NC(=O)c1cc(Cl)cnc1Oc1cccc(C#N)c1)c1ccc(C(=O)O)cc1
Activity [8]: Toxic | IC50 [5]: > 20 µM | IC50 [2]: 0.0134 µM | IC50 [6]: 3.32 µM | efflux ratio [9]: 40 | Papp A→B [3]: 0.644 ×10⁻⁶ cm/s | half-life [4]: > 2 h | Papp B→A [10]: 25.8 ×10⁻⁶ cm/s | IC50 [7]: > 20 µM | IC50 [1]: 0.0362 µM

C[C@H](NC(=O)c1cc(Cl)cnc1Oc1cccc(C(F)(F)F)c1)c1ccc(C(=O)O)cc1
IC50 [1]: 0.0604 µM

C[C@H](NC(=O)c1cc(Cl)ccc1Oc1cccc(F)c1)c1ccc(C(=O)O)cc1
IC50 [5]: > 20 µM | IC50 [2]: 0.00876 µM | IC50 [6]: 1.62 µM | Papp A→B [3]: 41.9 ×10⁻⁶ cm/s | half-life [4]: > 2 h | minimal effective dose (Rattus norvegicus [11]): 10 mg/kg | IC50 [7]: > 20 µM | IC50 [1]: 0.0306 µM | Kb [1]: 0.00126 µM

O=C(O)c1ccc(CNC(=O)c2cc(F)cnc2Oc2ccc(F)cc2)cc1
IC50 [5]: > 20 µM | IC50 [2]: 0.104 µM | Ki [2]: 0.073 µM | IC50 [6]: > 20 µM | Papp A→B [3]: 25.3 ×10⁻⁶ cm/s | half-life [4]: > 2 h | solubility [12]: > 10 µM | IC50 [7]: > 20 µM | IC50 [1]: 0.575 µM

CCc1nc2c(C)nc(C)cc2n1-c1ccc(CCNC(=O)NS(=O)(=O)c2ccc(C)cc2)cc1 [GRAPIPRANT]
Ki (Thromboxane A2 receptor): > 5 µM | Ki [5]: > 5 µM | minimal effective dose (Rattus norvegicus [13]): 20 mg/kg | Ki [2]: 0.013 µM | Ki [6]: > 5 µM | Kb [14]: 0.00776 µM | minimal effective dose (Rattus norvegicus [11]): 30 mg/kg | Ki [15]: 0.02 µM | Kb [16]: 0.00646 µM | Ki [17]: 0.024 µM | Ki [18]: > 5 µM | Ki (Prostacyclin receptor): > 5 µM | Ki [7]: > 5 µM | Kb [1]: 0.00479 µM | Ki [19]: 2.93 µM

C[C@H](NC(=O)c1cc(F)cnc1Oc1ccc(F)cc1)c1ccc(C(=O)O)cc1
IC50 [2]: 0.0287 µM | Papp A→B [3]: 30.2 ×10⁻⁶ cm/s | IC50 [1]: 0.143 µM

O=C(O)c1ccc(CNC(=O)c2cc(Cl)cnc2Oc2ccc(F)cc2)cc1
IC50 [5]: > 20 µM | IC50 [2]: 0.0379 µM | IC50 [6]: 1.29 µM | Papp A→B [3]: 20.1 ×10⁻⁶ cm/s | IC50 [7]: > 20 µM | IC50 [1]: 0.254 µM

C[C@@H](NC(=O)c1cc(Cl)cnc1Oc1ccc(F)cc1)c1ccc(C(=O)O)cc1
Papp A→B [3]: 25.3 ×10⁻⁶ cm/s | IC50 [1]: 1.21 µM

C[C@H](NC(=O)c1cc(Cl)cnc1Oc1ccc(F)cc1)c1ccc(C(=O)O)cc1
IC50 [5]: > 20 µM | IC50 [2]: 0.00968 µM | IC50 [6]: 4.36 µM | Papp A→B [3]: 30.3 ×10⁻⁶ cm/s | half-life [4]: > 2 h | minimal effective dose (Rattus norvegicus [11]): 10 mg/kg | IC50 [7]: > 20 µM | IC50 [1]: 0.0259 µM | Kb [1]: 0.00245 µM

C[C@H](NC(=O)c1cc(Cl)ccc1Oc1ccc(F)cc1)c1ccc(C(=O)O)cc1
IC50 [5]: > 20 µM | IC50 [2]: 0.00659 µM | IC50 [6]: 0.709 µM | Papp A→B [3]: 32.4 ×10⁻⁶ cm/s | half-life [4]: > 2 h | minimal effective dose (Rattus norvegicus [11]): 10 mg/kg | IC50 [7]: > 20 µM | IC50 [1]: 0.0382 µM | Kb [1]: 0.00178 µM

O=C(NCc1ccc(C(=O)NS(=O)(=O)c2cccc(Cl)c2)cc1)c1cccc(OCc2nc3cc(F)ccc3s2)c1
IC50 [1]: 0.302 µM

C[C@H](NC(=O)c1cc(Cl)cnc1Oc1cccc(OC(F)(F)F)c1)c1ccc(C(=O)O)cc1
IC50 [1]: 1.79 µM

C[C@H](NC(=O)c1cc(Cl)cnc1Oc1ccc(F)c(F)c1)c1ccc(C(=O)O)cc1
IC50 [1]: < 0.05 µM

O=C(O)c1ccc(CNC(=O)c2cccc(OCc3nc4cc(F)ccc4s3)c2)cc1
half-life [4]: > 2 h | solubility [12]: > 10 µM | IC50 [1]: 0.37 µM

C[C@H](NC(=O)c1cc(Cl)cnc1Oc1ccccc1Cl)c1ccc(C(=O)O)cc1
IC50 [1]: 0.0935 µM

COc1cccc(Oc2ncc(Cl)cc2C(=O)N[C@@H](C)c2ccc(C(=O)O)cc2)c1
IC50 [1]: 0.34 µM

C[C@H](NC(=O)c1cc(Cl)cnc1Oc1ccc(Cl)cc1)c1ccc(C(=O)O)cc1
IC50 [1]: 0.0943 µM

C[C@H](NC(=O)c1cc(Cl)cnc1Oc1cncc(Cl)c1)c1ccc(C(=O)O)cc1
IC50 [1]: 0.137 µM

Cc1cnc(Oc2ccc(F)cc2)c(C(=O)NCc2ccc(C(=O)O)cc2)c1
IC50 [1]: 2.94 µM

O=C(O)c1ccc(CNC(=O)c2cc(Cl)ccc2Oc2ccc(F)cc2)cc1
IC50 [2]: 0.0216 µM | Papp A→B [3]: 51.4 ×10⁻⁶ cm/s | IC50 [1]: 0.101 µM

CSc1cccc(Oc2ncc(Cl)cc2C(=O)N[C@@H](C)c2ccc(C(=O)O)cc2)c1
IC50 [1]: 0.4 µM

C[C@H](NC(=O)c1cc(Cl)cnc1Oc1ccccc1F)c1ccc(C(=O)O)cc1
IC50 [1]: 0.0614 µM
